Screening data from PubChem.
dFosB act – enhances mouse delta FosB homodimer DNA binding. P13346. purified delta FosB, TAMRA-CDK5 oligo fluorescence polarization; percent of positive-control signal above neutral wells. activation, % at 25 µM. actives 0.99% (n = 340,000). AID 493131;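 active means mean activation above about 17%, with every replicate also reaching it, limit read from the data, passing the limit was not always enough; inconclusive means only one of the two conditions met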
CDK5 inh – CDK5/p35 (human) kinase inhibition; Q00535+Q15078; Recombinant CDK5/p35, ADP-Glo luminescence, 60 min; inhibition, % at 10 µM; actives 0.01% (n = 330,000);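 active means highest replicate inhibition of at least 50% and at least 75% of replicates reaching 50%; inconclusive means only one of the two criteria met; inactive means both criteria failed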;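 further: plate controls were DMSO neutral control for no effect and GW8510 at 10 µM for full effect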
SR-BI HDL uptake – inhibitors of mouse SR-BI mediated HDL lipid uptake; Q61009; ldlA[mSR-BI] CHO cells, DiI-HDL uptake fluorescence, 3 h; inhibition, % at 12.5 µM; actives 0.96% (n = 320,000);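 active means mean replicate inhibition of at least 70% and a set share of replicates each scoring 70 or more; inconclusive means meets just one of the two criteria; inactive means fails both criteria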;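 further: 0% = median of neutral control wells and 100% = median of positive control wells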
PKA-R1A activ – activates the PKA-R1A holoenzyme complex; PKA-R1A dissociation, Cy5-IP20 fluorescence polarization; scaled: DMSO 0%, 113 µM cGMP 100%; activation, % at 11.4 µM; actives 0.083% (n = 340,000); AID 504707;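 active means percent activation above the mean of all tested compounds plus 3 SD, cut at about 19% in these data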;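 further: higher means more PKAc released from R1A so a rise in polarization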
SR-BI uptake up – SR-BI HDL lipid transfer activation. CHO ldlA[mSR-BI] cells, DiI-HDL uptake fluorescence, 3 h; 100 = double the neutral-control signal. activation, % at 12.5 µM. actives 0.096% (n = 320,000);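 active means mean replicate activation of at least 60% and every replicate at or above 60%; inconclusive means mean or all-replicate condition met, but not both; inactive means mean below 60% and not all replicates reaching 60%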;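 further: 0% = median plate neutral-control signal and 100% = twice that signal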
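material = CHO ldlA[mSR-BI] cells | medium = Ham's F12 with 0.5% BSA, HEPES 25 mM, pH 7.4 | reagent = fluorescent DiI-HDL, 10 µg/mL final | compound dosing = single-point compound dose | incubation = 3 h, 37 °C | measured by = bottom-read fluorescence, 550/595 nm | measure = HDL uptake via cellular fluorescence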
PKA-R2B activ – activators of human PKA-R2B complex | P22694+P31323 | activation, % at 11.4 µM | PKA-R2B holoenzyme dissociation, Cy5-IP20 fluorescence polarization; R2B truncated from residue 108, S112A mutant; 0% DMSO only, 100% 113 µM cGMP | actives 0.079% (n = 340,000);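 active means activation above a cutoff set at the mean over all compounds plus 3 SD, cut at about 18% in these data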;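 further: higher means more holoenzyme dissociation and a rise in polarization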
Target sequence (P31323 whole entry, looked up, other chains not shown, the tested form may be a part): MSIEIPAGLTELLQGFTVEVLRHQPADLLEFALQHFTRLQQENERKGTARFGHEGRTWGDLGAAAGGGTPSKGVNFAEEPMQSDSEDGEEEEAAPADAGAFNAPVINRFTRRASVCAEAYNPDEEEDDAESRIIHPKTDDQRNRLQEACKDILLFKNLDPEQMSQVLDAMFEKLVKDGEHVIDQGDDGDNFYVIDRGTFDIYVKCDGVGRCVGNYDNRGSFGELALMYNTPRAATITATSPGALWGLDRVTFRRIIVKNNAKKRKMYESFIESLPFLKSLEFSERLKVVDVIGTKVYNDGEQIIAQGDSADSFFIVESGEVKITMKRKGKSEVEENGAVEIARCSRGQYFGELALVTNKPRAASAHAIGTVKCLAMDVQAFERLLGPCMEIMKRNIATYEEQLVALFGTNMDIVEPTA
* marks the source's active call; other numbers are inactive results; i = inactive; ? = inconclusive; . = not tested or not shown. Rows were chosen to be rich in hits. Some 2.1% of all compounds tested hit in one or more screens of this group.

SMILES	dFosB act	CDK5 inh	SR-BI HDL uptake	PKA-R1A activ	SR-BI uptake up	PKA-R2B activ
O=[N+]([O-])c1ccc(NC(c2ccccc2)c2ccc3cccnc3c2O)cc1 (stereo not drawn)	3.7	-1.5	80.5*	-5.2	-80.5	3.2
COc1ccc(NS(=O)(=O)c2cc(NC(=O)c3cc(F)c(F)cc3Cl)ccc2N2CCOCC2)cc1	20.7*	0.7	22.6	0.8	-22.6	-7.2
CCNc1ccc(C(=O)OCC)cc1NC(=O)c1cccc(N(C)C)c1	-3.2	5.4	85.6*	-1.8	-85.5	-11.0
O=C(Nc1ccncc1)C1CCC(CNS(=O)(=O)c2cccc3nsnc23)CC1 (stereo not drawn)	-9.8	1.0	-4.9	-1.2	4.9	1.5
COc1cc(N/N=C(\C)c2ccc(O)c(C)c2)nc(-c2ccccc2)n1	-4.2	-9.8	92.4*	2.3	-92.4	-7.1
Cn1c(=O)n(CCc2ccccc2)c(=O)c2c1nc1n2CCCN1CCc1ccccc1	-7.6	1.0	i	-7.4	505.8*	13.3
O=C(Nc1cccc(Cl)c1)Nc1nc(-c2ccc(Cl)cc2)cs1	2.0	0.4	78.7*	-11.7	-78.7	4.5
O=C(Nc1ccc(NS(=O)(=O)c2ccccc2)cc1)c1ccccc1	?	-0.8	10.2	-0.9	-10.2	11.8
COc1ccc(CC(=O)Nc2cccc(-c3ccc4nnc(C)n4n3)c2)cc1OC	72.7*	0.0	.	1.4	.	5.2
Cc1[nH]c2ccccc2c1/C=N/NC(N)=S	-4.2	0.6	86.2*	6.5	-86.2	-14.1
NC(=S)NN=C1CSSC1	.	.	.	2.8	.	3.9
CC1CCN(S(=O)(=O)c2nnc(NC(=O)c3cccc(Cl)c3)s2)CC1	5.8	0.1	-11.7	-2.3	11.7	1.5
Cc1cc(/C=N/NC(=O)c2ccc(CN3CCOCC3)cc2)c(C)n1-c1ccccc1	-9.7	0.1	72.0*	1.4	-72.0	3.9
Cc1cc(C(=O)Nc2nc3ccc(S(C)(=O)=O)cc3s2)c(C)o1	1.2	0.2	81.7*	0.7	-81.7	7.3
CC(=O)Nc1nc2cc3c(cc2s1)OCCO3	2.7	3.2	-14.6	-13.5	14.6	-2.1
COc1ccc2c(=O)c3c(=O)n(-c4ccccc4)c(-c4ccc(C)cc4)nc3oc2c1	-14.9	0.1	91.6*	4.8	-91.6	5.3
COc1ccc(S(=O)(=O)N2CCC(C(=O)NC(c3nc4ccccc4[nH]3)C(C)C)CC2)cc1 (stereo not drawn)	4.3	0.7	-2.7	1.8	2.7	-9.1
COc1ccc(-c2csc(NC(=O)[C@H](C)N3C(=O)C4CC=CCC4C3=O)n2)cc1OC (stereo partly drawn)	-6.5	1.0	71.0*	-0.6	-71.0	-1.1
Cc1c(F)cccc1NC(=O)c1ccc2c(c1)CCN2S(C)(=O)=O	-3.1	-4.5	50.2	-4.9	-50.2	7.4
Cc1cc(C)c(NC(=O)CSc2nc3ccc(NC(=O)CSc4nnnn4Cc4ccccc4)cc3s2)c(C)c1	-2.9	-1.0	45.5	3.7	-45.5	8.0
CCCn1nc(C(=O)Nc2ccc(S(=O)(=O)Nc3nccs3)cc2)c2ccccc2c1=O	-7.1	7.3	13.5	5.1	-13.5	-11.8
CC1=C/C(=N\OS(=O)(=O)c2ccccc2)C(C)=CC1=O	2.7	0.9	78.6*	-5.2	-78.6	-15.7
COc1ccc(-n2c(=S)[nH]c3cc(C(=O)NCc4ccco4)ccc3c2=O)cc1OC	-1.6	-0.2	-21.6	2.7	21.6	-0.3
O=C(c1cnn2c(C(F)(F)F)cc(-c3ccco3)nc12)N1CCc2ccccc2C1	-11.8	0.3	82.9*	8.5	-82.9	-0.7
Cc1cc(NC(=O)C(C)SCC(=O)OCc2c(Cl)cccc2Cl)no1 (stereo not drawn)	-11.0	0.3	-1.8	-1.1	1.8	0.4
SMILES	dFosB act	CDK5 inh	SR-BI HDL uptake	PKA-R1A activ	SR-BI uptake up	PKA-R2B activ
CC1(C)Oc2ccc3ccc(=O)oc3c2/C(=C/NNC(N)=S)C1=O	-1.0	1.0	16.1	4.5	-16.1	-4.3
C(=N\Nc1nc(N2CCCCC2)nc(N2CCCCC2)n1)/c1c[nH]c2ccccc12	-6.7	-1.5	64.3	-4.1	-64.3	-6.0
Cc1ccc(F)cc1NC(=O)CCc1c(C)nn(-c2ccc(N3CCCCC3)nn2)c1C	-4.3	1.0	80.6*	2.7	-80.6	-12.4
Cc1ccccc1CNC(=O)c1ccc(Cl)c([N+](=O)[O-])c1	-2.1	0.6	11.7	8.9	-11.7	-1.2
COc1ccccc1CNC(=O)C(=O)c1cn(CC(=O)N2CCCC2)c2ccccc12	-4.5	-2.0	77.8*	1.8	.	-6.3
COc1ccccc1/C=C\C(=O)NCC(=O)N/N=C/c1cccc(OC)c1O	29.7*	-0.3	-6.4	-0.1	6.4	-8.2
CC(C)(C)OC(=O)C[C@H]1C/C=C\C[C@@H](CC(=O)N(CCO)Cc2ccccc2)C(=O)N[C@@H](Cc2ccccc2)COC1=O	-17.4	1.6	2.9	-3.0	-2.9	-3.3
O=S(=O)(c1ccccc1)c1cnc(-c2ccccc2)nc1N1CCCC1	-7.6	0.6	85.2*	-2.6	-85.2	-10.5
CC(C)N1CCc2c(sc(NC(=O)c3ccc(S(=O)(=O)N4CCc5ccccc54)cc3)c2C(N)=O)C1	54.7*	-1.6	-35.3	4.0	35.3	-4.9
Nc1ccc(Cn2ccc3c4c(N)nc(N)nc4ccc32)cc1	157.8*	16.5	-8.5	0.0	8.5	-4.2
Cc1ccc(N(CC(=O)Nc2ccc3c(c2)OCCO3)S(=O)(=O)c2c(C)noc2C)cc1	-9.5	-1.2	-8.9	-13.3	8.9	-10.4
CC(C)NC(=O)c1sc2nc3c(c(-c4cccs4)c2c1N)CN(C)CC3	3.6	0.2	-3.4	-1.2	3.4	-3.8
Cc1cc(OCC(=O)OC(C)C(=O)Nc2ccc(N3CCOCC3)cc2)ccc1Cl (stereo not drawn)	-5.6	0.2	-0.1	-4.8	0.1	-3.0
Cc1nnn(-c2nonc2N)c1C(=O)N/N=C/c1ccccc1O	104.0*	-0.5	56.8	3.2	-56.8	-5.4
Cc1ccc(S(=O)(=O)Nc2cc(S(=O)(=O)N3CCOCC3)ccc2NCC2CCCO2)cc1 (stereo not drawn)	-10.7	0.7	-17.5	-0.8	17.5	-1.2
CN(C)Cc1c(O)ccc2c(=O)c(-c3ccccc3Cl)c(C(F)(F)F)oc12	-4.2	0.1	-36.8	-3.7	36.8	-2.7
Cn1ncc2c(N3CCC(Cc4ccccc4)CC3)ncnc21	-3.9	-1.1	-16.4	7.5	16.4	1.1
Nc1ccc2c(c1)C(=O)c1ccc(N)cc1-2	0.8	1.9	18.9	0.5	-18.9	2.0
CC1(C)CC2(CC(c3ccc(F)cc3)c3ccc(O)cc3O2)NC(=S)N1 (stereo not drawn)	0.1	2.8	47.4	-5.6	-47.4	-4.6
